Data set [1] deals with T1, Carbonic anhydrase 2 (Homo sapiens, UniProt P00918). The data set is described as follows: Inhibition of human carbonic anhydrase II. The settings on record: read-out: I50. In short, it runs like this:
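CA II was affinity-purified from human erythrocytes. CO2 hydration was assayed by pH stat in 0.02 M Tris chloride, pH 8.6, at 2 °C with CO2–air (5:95) bubbled at 150 mL/min. The 0.025 N NaOH volume needed to hold pH 8.3 over 3 min was recorded, with inhibitor added before enzyme. I50 was read from semilog plots of % inhibition versus log concentration.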

The test system of data set [2] is Oryctolagus cuniculus. As to the kind of experiment: Ability to penetrate the albino rabbit eye and to inhibit the target enzyme in an homogenate of the iris-ciliary body at 1 hr postdosing, ex vivo when dosed in 0.5% aqueousi (hydroxymethyl) cellulose. The format is functional. In short, it runs like this:
(§1)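 Albino rabbits received one 50 μL drop of test suspension topically; 1 h after dosing the iris-ciliary body was homogenized and its carbonic anhydrase activity measured ex vivo. Screening used 0.5%, with lower concentrations for some compounds. Reference suspensions were given as 0.1% in 0.5% aqueous (hydroxyethyl)cellulose.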

Data set [3] concerns Oryctolagus cuniculus. As to the kind of experiment: Ability to penetrate the albino rabbit eye and to inhibit the target enzyme in an homogenate of the iris-ciliary body at 1 hr postdosing, ex vivo when dosed in 0.1% aqueousi (hydroxymethyl) cellulose. In kind it is functional. In short, it runs like this: as §1
In data set [4] the target is T1, Carbonic anhydrase 2. As to the kind of experiment: Compound was tested in vitro for binding affinity against human carbonic anhydrase II; (ki*10e-9). In short, it runs like this:
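Fluorescence competition against dansylamide used purified human erythrocyte CA II (1×10^-7 M) and dansylamide (2×10^-6 M) in pH 7.4, 0.1 ionic strength phosphate buffer at 37 °C. Excitation was 280 nm and emission 460 nm, with stepwise addition of test compound in buffer.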

Data set [5] in a line: Ionization constant (pKa). In kind it is physicochemical. Summed up: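 The half-neutralization point was found by titration with 0.5 N NaOH and 0.5 N HCl in 30% EtOH–H2O using a glass electrode.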
A short description of data set [6]: Partition coefficient (logD7.4). In kind it is physicochemical. The settings on record: octanol/water, pH 7.4. In short, it runs like this:
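Compound was equilibrated between 1-octanol and 0.1 ionic strength pH 7.4 phosphate buffer; each phase was quantified by UV spectrophotometry.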

The nature of data set [7]: Aqueous solubility (25 degree C). In kind it is physicochemical. The settings on record: read-out: S.
For data set [8], the species on record is Oryctolagus cuniculus. As to the kind of experiment: Maximum Intraocular pressure reduction in alpha-CT rabbits at the dose (as a 50 microL drop of suspension in 0.5% aqueous cellulose). In kind it is functional. In short, it runs like this:
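α-Chymotrypsinized rabbits received a 50 μL topical drop of test suspension. IOP was read before dosing and at 0.5, 1, 2, 3, 4 and 5 h after. The value is the maximum fall from the pre-dose reading. Parallel control groups got a drop of 0.5% aqueous (hydroxyethyl)cellulose.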

Where “and” joins values, the source holds several entries; their conditions need not be identical. Equal entries are not always repeated. Calls of active or inactive are those of the source. The calls are words filed in the database; no cut-off is given here. A value given as a limit tells only on which side of the number the result lay.

In the case of `CC(C)CN(C)Cc1cc(C(=O)c2csc(S(N)(=O)=O)c2)ccc1O.Cl`, the IC50 on Carbonic anhydrase 2 [1] was 9 nM. The Inhibition in the data set on Oryctolagus cuniculus [2] is 58%.
On to `Cc1ccc(S(=O)(=O)c2coc(S(N)(=O)=O)c2)cc1`, for which, on Carbonic anhydrase 2 [1], the IC50 is 4.2 nM. Also, the Inhibition in the data set with Oryctolagus cuniculus [2] is reported as 96%; in the data set with Oryctolagus cuniculus [3], 36%.
In the case of `CN(C)Cc1cc(S(=O)(=O)c2coc(S(N)(=O)=O)c2)ccc1O.Cl`, the IC50 on Carbonic anhydrase 2 [1] turned out to be 7 nM. For the same compound, the inhibition constant (Ki) on Carbonic anhydrase 2 [4] was 2.34 nM and 4.9 nM. Further, the Inhibition stood at 81% with Oryctolagus cuniculus [2] and 78% in the data set on Oryctolagus cuniculus [3].
On to `NS(=O)(=O)c1cc(S(=O)(=O)c2ccc(O)cc2)co1`, for which the IC50 on Carbonic anhydrase 2 [1] turned out to be 4.2 nM. Further, the Inhibition with Oryctolagus cuniculus [2] is listed as 54%; with Oryctolagus cuniculus [3], 100%.
With `CC(C)CNCc1ccccc1S(=O)(=O)c1csc(S(N)(=O)=O)c1.Cl`, the IC50 on Carbonic anhydrase 2 [1] was 18 nM. Besides, the Ki at Carbonic anhydrase 2 [4] was 21.1 nM. The Inhibition was 62% in the data set with Oryctolagus cuniculus [2] and 47% in the data set on Oryctolagus cuniculus [3].
For the compound `CCN(CC)Cc1cc(S(=O)(=O)c2csc(S(N)(=O)=O)c2)ccc1O.Cl`, the IC50 on Carbonic anhydrase 2 [1] came out at 9 nM. Also, the Inhibition in the data set with Oryctolagus cuniculus [2] was 71%.
For the compound `CC(C)CNCc1cccc(S(=O)(=O)c2csc(S(N)(=O)=O)c2)c1.Cl`, the IC50 at Carbonic anhydrase 2 [1] is 12 nM. The Inhibition with Oryctolagus cuniculus [2] was 84%.
Consider `Cl.NS(=O)(=O)c1cc(S(=O)(=O)c2ccc(CNCc3ccccn3)cc2)cs1`, for which the IC50 at Carbonic anhydrase 2 [1] came to 8 nM. Further, the Inhibition came to 92% in the data set on Oryctolagus cuniculus [2] and 75% in the data set on Oryctolagus cuniculus [3].
On the same counts, the results for `CC(C)CN(C)Cc1cc(S(=O)(=O)c2csc(S(N)(=O)=O)c2)ccc1O.Cl` are 5 nM, 90% and 26%.
In data set [5], `NS(=O)(=O)c1cc(S(=O)(=O)c2ccc(O)cc2)cs1` came in with a pKa of 9.2. On Carbonic anhydrase 2 [1], the IC50 worked out at 5 nM. At Carbonic anhydrase 2 [4], this compound yielded a Ki of 8 nM. This compound gave an Inhibition in the data set on Oryctolagus cuniculus [2] of 82%.
As for `CNCc1ccc(C(=O)c2csc(S(N)(=O)=O)c2)cc1.Cl`, the IC50 at Carbonic anhydrase 2 [1] amounted to 4.5 nM. Moreover, the Inhibition is given as 67% with Oryctolagus cuniculus [2] and 13% in the data set on Oryctolagus cuniculus [3].
In data set [6], `Cl.NS(=O)(=O)c1cc(C(=O)c2cccc(CN3CCOCC3)c2)cs1` showed a logD of 1.11. The solubility in data set [7] was 4800 µg/mL. Further, the pKa in data set [5] was 9.03. The IC50 at Carbonic anhydrase 2 [1] is 5 nM. The same compound came in with a Ki on Carbonic anhydrase 2 [4] of 10.8 nM. In the data set on Oryctolagus cuniculus [2], the Inhibition was 90%.
Turning to `COc1ccc(C(=O)c2csc(S(N)(=O)=O)c2)cc1`, the IC50 on Carbonic anhydrase 2 [1] was determined as 3.2 nM. Also, the Inhibition in the data set with Oryctolagus cuniculus [2] came out at 31%.
Regarding `CCN(CC)Cc1cc(C(=O)c2csc(S(N)(=O)=O)c2)ccc1O.Cl`, the IC50 at Carbonic anhydrase 2 [1] came to 7 nM. The same compound yielded a Ki at Carbonic anhydrase 2 [4] of 18.6 nM. Further, the Inhibition in the data set with Oryctolagus cuniculus [2] came to 55%; in the data set with Oryctolagus cuniculus [3], 54%.
As to `CCN(CC)Cc1cc(S(=O)(=O)c2coc(S(N)(=O)=O)c2)ccc1O.Cl`, on Carbonic anhydrase 2 [1], the IC50 came out at 10 nM. Besides, the Ki at Carbonic anhydrase 2 [4] came out at 4 nM. For the same compound, the figures for the Inhibition with Oryctolagus cuniculus [2] and in the data set with Oryctolagus cuniculus [3] were 82% and 58%, respectively.
Consider `CN(C)Cc1cc(S(=O)(=O)c2csc(S(N)(=O)=O)c2)ccc1O.Cl`, for which the IC50 at Carbonic anhydrase 2 [1] was determined as 9 nM. Further, the Inhibition in the data set with Oryctolagus cuniculus [2] is 57%; in the data set on Oryctolagus cuniculus [3] it was 40%.
In data set [6], `CN1CCN(Cc2ccccc2S(=O)(=O)c2csc(S(N)(=O)=O)c2)CC1.Cl` showed a logD of 1.13. The solubility in data set [7] was over 64000 µg/mL. The compound also showed a pKa in data set [5] of 8.8. Also, the IC50 on Carbonic anhydrase 2 [1] stood at 23 nM. Besides, the values for the Inhibition with Oryctolagus cuniculus [2] and in the data set with Oryctolagus cuniculus [3] were 77% and 65%, respectively. Also, the “Max IOP reduction” value in the data set listed under Oryctolagus cuniculus [8] is given as -2.7 mmHg.
Consider `NS(=O)(=O)c1cc(C(=O)c2ccc(O)cc2)cs1`, for which the IC50 at Carbonic anhydrase 2 [1] came out at 2.5 nM. In the data set on Oryctolagus cuniculus [2], this compound yielded an Inhibition of 83%.
The corresponding values for `Cc1ccc(S(=O)(=O)c2csc(S(N)(=O)=O)c2)cc1` are 3.2 nM and 86%.
On the same counts, the results for `Cl.NS(=O)(=O)c1cc(C(=O)c2ccc(CNCc3ccccc3)cc2)cs1` are 2.4 nM and 81%.
In data set [6], `CC(C)(C)NCc1ccc(S(=O)(=O)c2csc(S(N)(=O)=O)c2)cc1.Cl` showed a logD of -0.143. Moreover, the solubility in data set [7] is 4500 µg/mL. The compound further showed a pKa in data set [5] of 9.3. Also, the IC50 on Carbonic anhydrase 2 [1] turned out to be 36 nM. Further, the Inhibition with Oryctolagus cuniculus [2] is reported as 61%.
Regarding `CN(C)Cc1cc(C(=O)c2csc(S(N)(=O)=O)c2)ccc1O.Cl`, the IC50 at Carbonic anhydrase 2 [1] was determined as 6.4 nM. At Carbonic anhydrase 2 [4], this compound gave a Ki of 34.4 nM. For the same compound, the Inhibition in the data set with Oryctolagus cuniculus [2] was 59%.
Consider `CC(C)NCc1cccc(S(=O)(=O)c2csc(S(N)(=O)=O)c2)c1.Cl`, for which the IC50 on Carbonic anhydrase 2 [1] came out at 22 nM. Further, in the data set on Oryctolagus cuniculus [2], the Inhibition stood at 71%.
On the same counts, the results for `NS(=O)(=O)c1cc(S(=O)(=O)c2cccc(O)c2)cs1` are 2.1 nM and 86%.
As for `CC(C)CNCc1ccc(C(=O)c2csc(S(N)(=O)=O)c2)cc1.Cl`, the IC50 at Carbonic anhydrase 2 [1] is 4.8 nM. For the same compound, the results for the Inhibition in the data set on Oryctolagus cuniculus [2] and in the data set on Oryctolagus cuniculus [3] were 87% and 77%, respectively. The “Max IOP reduction” value in the data set filed under Oryctolagus cuniculus [8] is “inactive”.
`Cc1ccc(C(=O)c2csc(S(N)(=O)=O)c2)cc1`: at Carbonic anhydrase 2 [1], the IC50 is 2 nM. The compound also registered an Inhibition in the data set on Oryctolagus cuniculus [2] of 26%.
Consider `CCC(C)NCc1cccc(S(=O)(=O)c2csc(S(N)(=O)=O)c2)c1.Cl` (centres undefined), for which the logD in data set [6] was 0.477. For the same compound, in data set [7], the solubility amounted to 20000 µg/mL. For the same compound, in data set [5], the pKa was found to be 9.05. Also, at Carbonic anhydrase 2 [1], the IC50 was 26 nM. The compound also showed an Inhibition in the data set with Oryctolagus cuniculus [2] of 72%. In the data set filed under Oryctolagus cuniculus [8], the “Max IOP reduction” value is -2.3 mmHg.
Take `Cl.NS(=O)(=O)c1cc(S(=O)(=O)c2ccccc2CNCc2ccccn2)cs1`: the IC50 at Carbonic anhydrase 2 [1] was 15 nM. Also, the Inhibition in the data set with Oryctolagus cuniculus [2] and with Oryctolagus cuniculus [3] was 88% throughout. Moreover, the “Max IOP reduction” value in the data set filed under Oryctolagus cuniculus [8] was -6.5 mmHg.
As to `CC(C)CNCc1ccc(S(=O)(=O)c2csc(S(N)(=O)=O)c2)cc1.Cl`, the IC50 on Carbonic anhydrase 2 [1] amounted to 13 nM. Further, at Carbonic anhydrase 2 [4], the affinity, expressed as Ki, was 6.5 nM. Besides, the figures for the Inhibition in the data set with Oryctolagus cuniculus [2] and in the data set on Oryctolagus cuniculus [3] were 87% and 63%, respectively.
Turning to `CCCCNCc1ccc(S(=O)(=O)c2csc(S(N)(=O)=O)c2)cc1.Cl`, the IC50 at Carbonic anhydrase 2 [1] amounted to 29 nM. Besides, the Inhibition was 87% with Oryctolagus cuniculus [2] and 48% in the data set with Oryctolagus cuniculus [3].
Turning to `CC(C)CCNCc1cccc(C(=O)c2csc(S(N)(=O)=O)c2)c1.Cl`, on Carbonic anhydrase 2 [1], the IC50 stood at 9 nM. This compound also displayed an Inhibition with Oryctolagus cuniculus [2] of 82%.
As to `CC(C)CNCc1cccc(C(=O)c2csc(S(N)(=O)=O)c2)c1.Cl`, the IC50 on Carbonic anhydrase 2 [1] is 13 nM. In addition, the inhibition constant Ki on Carbonic anhydrase 2 [4] stood at 14.5 nM. In the data set on Oryctolagus cuniculus [2], this compound had an Inhibition of 68%.
The compound `COc1ccc(S(=O)(=O)c2coc(S(N)(=O)=O)c2)cc1` had a log distribution coefficient (logD) in data set [6] of 1.17. This compound also registered a pKa in data set [5] of 6.32. At Carbonic anhydrase 2 [1], the IC50 worked out at 2.5 nM. The Inhibition was 68% and 97% with Oryctolagus cuniculus [2]; 95% in the data set on Oryctolagus cuniculus [3].
With `COc1ccc(C(=O)c2coc(S(N)(=O)=O)c2)cc1`, the IC50 on Carbonic anhydrase 2 [1] is 2 nM. Moreover, the Inhibition with Oryctolagus cuniculus [2] is 67%; in the data set with Oryctolagus cuniculus [3], 13%.
Regarding `CC(C)CNCc1ccc(S(=O)(=O)c2csc(S(N)(=O)=O)c2)cc1O`, the IC50 on Carbonic anhydrase 2 [1] worked out at 14 nM.
Regarding `COc1ccc(S(=O)(=O)c2csc(S(N)(=O)=O)c2)cc1`, the pKa in data set [5] is 8.78. For the same compound, the IC50 at Carbonic anhydrase 2 [1] was found to be 45 nM. This compound also came in with an Inhibition in the data set on Oryctolagus cuniculus [2] of 68%.
On to `CCN(CC)Cc1ccc(S(=O)(=O)c2csc(S(N)(=O)=O)c2)cc1O.Cl`, for which the IC50 on Carbonic anhydrase 2 [1] amounted to 16 nM. The Inhibition with Oryctolagus cuniculus [2] is recorded as 84%.

Broadly, the Inhibition is the percentage by which the read-out fell short of the control. Lower therefore signals a response near the control. In general, Ki refers to a measure of affinity in units of concentration, obtained from inhibition or displacement. A high value points to a looser hold on the target. In general, pKa refers to the pH at which an ionisable group is half protonated. What is called logD is lipophilicity at a set pH, counting ionised and neutral species.
